Data from ChEMBL document CHEMBL2034969, “Bioactive carbazole alkaloids from Clausena wallichii roots” (J Nat Prod, 2012).
In brackets after ≈: the same amount, converted by molar mass. Activity calls are given as the source filed them. No cut-off for these calls is given here.

Tests used:
[1] = test system: Staphylococcus aureus; assay: Antibacterial activity against Staphylococcus aureus TISTR 1466 by broth dilution method; format: functional
Summary of the method: (§1)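 MIC found by 2-fold serial dilution in Mueller Hinton broth following CLSI (2002) recommendations. Test substances dissolved in DMSO. Vancomycin and gentamycin run as reference drugs.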

[2] = test system: Staphylococcus aureus; assay: Antibacterial activity against methicillin-resistant Staphylococcus aureus SK1 by broth dilution method; format: functional
[3] = test system: NCI-H187; assay: Cytotoxicity against human NCI-H187 cells by resazurin reduction assay; format: functional, cell-based
[4] = test system: Escherichia coli; assay: Antibacterial activity against Escherichia coli TISTR 780 by broth dilution method; format: functional; summary of the method: as §1
[5] = test system: KB; assay: Cytotoxicity against human KB cells by resazurin reduction assay; format: functional, cell-based
[6] = test system: Salmonella typhimurium; assay: Antibacterial activity against Salmonella typhimurium TISTR 292 by broth dilution method; format: functional, Salmonella enterica subsp. enterica serovar Typhimurium; summary of the method: as §1
[7] = test system: MCF7; assay: Cytotoxicity against human MCF7 cells by resazurin reduction assay; format: functional, cell-based
[8] = Homo sapiens, NCI-H187, read-out: IC50
[9] = Homo sapiens, KB, read-out: IC50
[10] = Homo sapiens, MCF7, read-out: IC50
[11] = Salmonella enterica subsp. enterica serovar Typhimurium

Row | Compound | MIC [1] | MIC [2] | IC50 ([3]; nci-h187) | MIC [4] | IC50 ([5]; kb) | MIC ([6]; Salmonella enterica) | IC50 ([7]; mcf7) | IC50 [3, 8] | IC50 [5, 9] | IC50 [7, 10] | MIC [6, 11]
1 | COC(=O)c1cc2c(cc1OC)[nH]c1ccccc12 [CLAUSINE L] | inactive | inactive | Not Active | 128 µg/mL (≈ 501 µM) | Not Active | 128 µg/mL (≈ 501 µM) | Not Active |  |  |  | 
2 | CC(C)=CCc1c(O)c(C=O)cc2c1[nH]c1cc(O)ccc12 [7-HYDROXYHEPTAPHYLLINE] | 8 µg/mL (≈ 27.1 µM) | 4 µg/mL (≈ 13.5 µM) |  | 64 µg/mL (≈ 217 µM) |  | 64 µg/mL (≈ 217 µM) | Not Active | 19.6 µM | 107 µM |  | 
3 | Cc1c2ccncc2c(C)c2c1[nH]c1ccccc12 [ELLIPTECINE] |  |  |  |  |  |  |  | 3.1 µM | 5.2 µM |  | 
4 | COC(=O)c1cc2c(cc1O)[nH]c1ccccc12 [MUKONIDINE] | 64 µg/mL (≈ 265 µM) | 64 µg/mL (≈ 265 µM) |  | 128 µg/mL (≈ 531 µM) | Not Active | 32 µg/mL (≈ 133 µM) |  | 134 µM |  | 205 µM | 
5 | COc1cccc2c1C(=O)c1c(O)c3c(c(O)c1C2=O)C[C@@](O)(C(=O)CO)C[C@@H]3O[C@H]1C[C@H](N)[C@H](O)[C@H](C)O1 [DOXORUBICIN] |  |  |  |  |  |  |  | 0.1 µM | 1.7 µM | 16.8 µM | 
6 | COc1ccc2c(c1)[nH]c1ccc(C=O)cc12 [CLAUSZOLINE K] | inactive | 128 µg/mL (≈ 568 µM) | Not Active | 128 µg/mL (≈ 568 µM) | Not Active |  | Not Active |  |  |  | inactive
7 | Cc1cc2c([nH]c3ccccc32)c2c1OC(C)(C)C=C2 [GRINIMIBINE] | inactive | inactive |  | 128 µg/mL (≈ 486 µM) |  |  |  | 58.9 µM | 263 µM | 28.8 µM | inactive
8 | COc1cc2[nH]c3c(CC=C(C)C)c(O)c(C=O)cc3c2c(-c2cc3c(cc2O)[nH]c2ccccc23)c1O [CLAUSENAWALLINE B] | 8 µg/mL (≈ 15.8 µM) | 16 µg/mL (≈ 31.6 µM) |  | 128 µg/mL (≈ 253 µM) |  | 128 µg/mL (≈ 253 µM) |  |  |  |  | 
9 | COc1ccc2c(c1)[nH]c1c(CC=C(C)C)c(O)c(C=O)cc12 | inactive | inactive |  | 128 µg/mL (≈ 414 µM) | Not Active | 128 µg/mL (≈ 414 µM) |  | 42.3 µM |  | 53.9 µM | 
10 | CC(C)=CCc1c(O)c(C=O)cc2c1[nH]c1ccccc12 [HEPTAPHYLLINE] | inactive | inactive |  | 128 µg/mL (≈ 458 µM) |  | 128 µg/mL (≈ 458 µM) |  | 20.2 µM | 94.2 µM | 171 µM | 
11 | GENTAMICIN |  |  |  | 0.25 µg/mL |  |  |  |  |  |  | 0.125 µg/mL
12 | CN[C@H](CC(C)C)C(=O)N[C@H]1C(=O)N[C@@H](CC(N)=O)C(=O)N[C@H]2C(=O)N[C@H]3C(=O)N[C@H](C(=O)N[C@H](C(=O)O)c4cc(O)cc(O)c4-c4cc3ccc4O)[C@H](O)c3ccc(c(Cl)c3)Oc3cc2cc(c3O[C@@H]2O[C@H](CO)[C@@H](O)[C@H](O)[C@H]2O[C@H]2C[C@](C)(N)[C@H](O)[C@H](C)O2)Oc2ccc(cc2Cl)[C@H]1O [VANCOMYCIN] | 0.25 µg/mL (≈ 0.173 µM) |  |  |  |  |  |  |  |  |  | 
13 | COc1cc2[nH]c3ccccc3c2cc1C=O [GLYCOSININE] | inactive | 128 µg/mL (≈ 568 µM) |  | inactive |  | 128 µg/mL (≈ 568 µM) |  | 18.2 µM | 103 µM | 111 µM | 
14 | COc1cc2[nH]c3ccccc3c2cc1O | inactive | inactive |  | 128 µg/mL (≈ 600 µM) |  | 128 µg/mL (≈ 600 µM) |  | 27.4 µM | 213 µM | 31.4 µM | 
15 | COc1ccc2c(c1)[nH]c1cc(OC)c(C=O)cc12 [LANSINE] | inactive | inactive | Not Active | 128 µg/mL (≈ 501 µM) | Not Active |  | Not Active |  |  |  | inactive
16 | CC1(C)C=Cc2c(ccc3[nH]c4cc(O)c(C=O)cc4c23)O1 [CLAURAILAS D] | inactive | 128 µg/mL (≈ 436 µM) |  | 64 µg/mL (≈ 218 µM) |  | 128 µg/mL (≈ 436 µM) |  | 60.8 µM | 293 µM | 66.1 µM | 
17 | COC(=O)c1ccc2[nH]c3ccccc3c2c1 | inactive | inactive |  | 128 µg/mL (≈ 568 µM) |  | 128 µg/mL (≈ 568 µM) |  | 95.8 µM | 59.7 µM | 170 µM | 
18 | COc1cc2[nH]c3ccc(O)c(-c4c(O)c(C)cc5c4[nH]c4ccc6c(c45)C=CC(C)(C)O6)c3c2cc1C [CLAUSENAWALLINE E] | 8 µg/mL (≈ 15.9 µM) | 8 µg/mL (≈ 15.9 µM) |  | 128 µg/mL (≈ 254 µM) |  | 128 µg/mL (≈ 254 µM) |  |  |  |  | 
19 | COC(=O)c1ccc2[nH]c3cc(OC)ccc3c2c1 [CLAUSINE C] | inactive | inactive | Not Active | inactive | Not Active | 128 µg/mL (≈ 501 µM) | Not Active |  |  |  | 
20 | Cc1cc2c([nH]c3ccc4c(c32)C=CC(C)(C)O4)c(-c2c(O)c(C)cc3c2[nH]c2ccc4c(c23)C=CC(C)(C)O4)c1O [CLAUSENAWALLINE A] | 64 µg/mL (≈ 115 µM) | 128 µg/mL (≈ 230 µM) |  | inactive |  | 128 µg/mL (≈ 230 µM) |  |  |  |  | 
21 | Cc1cc2c([nH]c3ccc4c(c32)C=CC(C)(C)O4)c2c1OC(C)(C)C=C2 [CLAUSENAWALLINE C] | inactive | inactive | Not Active | 128 µg/mL (≈ 371 µM) | Not Active | 128 µg/mL (≈ 371 µM) | Not Active |  |  |  | 
22 | COC(=O)c1cc2c([nH]c3ccccc32)c(O)c1-c1c(O)c(C=O)cc2c1[nH]c1cc(OC)ccc12 [CLAUSENAWALLINE F] | 64 µg/mL (≈ 133 µM) | 64 µg/mL (≈ 133 µM) |  | 128 µg/mL (≈ 266 µM) |  |  |  | 4.5 µM | 10.2 µM | 62.3 µM | inactive
23 | COc1ccc2c(c1)[nH]c1cc(O)c(C=O)cc12 | inactive | 128 µg/mL (≈ 531 µM) |  | inactive |  | 128 µg/mL (≈ 531 µM) |  | 45.9 µM | 181 µM | 69.1 µM | 
24 | O=Cc1cc2c(cc1O)[nH]c1ccccc12 [MUKONAL] | inactive | 64 µg/mL (≈ 303 µM) | Not Active | 128 µg/mL (≈ 606 µM) | Not Active | 128 µg/mL (≈ 606 µM) | Not Active |  |  |  | 
25 | COc1ccc2c(c1)[nH]c1cc(OC)c(O)cc12 [CLAUSENAWALLINE D] | inactive | inactive |  | 128 µg/mL (≈ 526 µM) |  | 128 µg/mL (≈ 526 µM) |  |  |  |  | 
26 | COC(=O)c1cc2c(cc1OC)[nH]c1cc(OC)ccc12 [CLAUSZOLINE C] | inactive | inactive | Not Active | 128 µg/mL (≈ 449 µM) | Not Active | 128 µg/mL (≈ 449 µM) | Not Active |  |  |  | 
